# Measured values as given in ChEMBL document CHEMBL1152990, “The mechanism of action of beta-D-2'-deoxy-2'-fluoro-2'-C-methylcytidine involves a second metabolic pathway leading to beta-D-2'-deoxy-2'-fluoro-2'-C-methyluridine 5'-triphosphate, a potent inhibitor of the hepatitis C virus RNA-dependent RNA polymerase” (Antimicrob Agents Chemother, 2008).
# Active and inactive are the calls of the source. The rule behind the calls is not given here.
# Key:
# [1] = target: Creatine kinase B-type (Homo sapiens) (UniProt P12277); assay: Activity of human creatine kinase isoform BB assessed as formation of RO2433 triphosphate at 200 uM
# Sequence of Creatine kinase B-type (Homo sapiens) (P12277 whole entry, canonical isoform): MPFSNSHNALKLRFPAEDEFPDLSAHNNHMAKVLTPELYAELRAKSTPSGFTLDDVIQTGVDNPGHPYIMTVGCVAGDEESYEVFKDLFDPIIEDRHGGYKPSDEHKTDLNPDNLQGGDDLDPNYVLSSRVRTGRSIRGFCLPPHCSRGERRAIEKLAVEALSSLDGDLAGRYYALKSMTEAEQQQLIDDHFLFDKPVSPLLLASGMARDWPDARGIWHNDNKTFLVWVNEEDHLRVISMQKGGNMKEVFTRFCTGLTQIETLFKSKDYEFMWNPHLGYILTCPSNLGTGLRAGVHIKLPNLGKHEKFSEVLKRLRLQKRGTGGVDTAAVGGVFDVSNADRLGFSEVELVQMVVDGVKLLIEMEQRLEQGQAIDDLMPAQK
# Homo sapiens = species on record: Homo sapiens; assay: Activity of human creatine kinase isoform MB assessed as formation of RO2433 triphosphate at 200 uM
# [2] = target: T1, Phosphoglycerate kinase (Saccharomyces cerevisiae S288c) (UniProt P00560); assay: Activity of yeast 3-phosphoglycerate kinase assessed as formation of RO2433 triphosphate at 200 uM
# T1 sequence (whole entry): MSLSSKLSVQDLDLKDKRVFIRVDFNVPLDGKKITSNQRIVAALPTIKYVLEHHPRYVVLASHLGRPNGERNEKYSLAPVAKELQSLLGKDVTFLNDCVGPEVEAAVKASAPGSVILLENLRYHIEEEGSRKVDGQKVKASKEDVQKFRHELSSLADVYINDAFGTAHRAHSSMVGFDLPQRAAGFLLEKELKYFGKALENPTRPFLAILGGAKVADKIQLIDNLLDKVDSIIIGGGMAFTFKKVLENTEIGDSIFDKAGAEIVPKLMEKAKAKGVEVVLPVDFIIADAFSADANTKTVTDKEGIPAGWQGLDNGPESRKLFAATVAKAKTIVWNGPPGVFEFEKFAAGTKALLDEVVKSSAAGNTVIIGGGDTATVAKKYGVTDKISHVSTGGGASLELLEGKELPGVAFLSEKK
# Huh-7 [3] = assay: Ratio of Kcat to Km for cloned NDPK in human HuH7 cells assessed as formation of RO2433 triphosphate by spectrophotometry; format: cell-based
# How it was run: (§1)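 Recombinant human kinase read out by PK/LDH coupling, following NADH oxidation at 340 nm. Rates were measured over varied substrate levels and fitted for steady-state parameters.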
# [4] = target: Creatine kinase M-type (Homo sapiens) (UniProt P06732); assay: Activity of human creatine kinase isoform MM assessed as formation of RO2433 triphosphate at 200 uM
# Sequence of Creatine kinase M-type (Homo sapiens) (P06732 whole entry, canonical isoform): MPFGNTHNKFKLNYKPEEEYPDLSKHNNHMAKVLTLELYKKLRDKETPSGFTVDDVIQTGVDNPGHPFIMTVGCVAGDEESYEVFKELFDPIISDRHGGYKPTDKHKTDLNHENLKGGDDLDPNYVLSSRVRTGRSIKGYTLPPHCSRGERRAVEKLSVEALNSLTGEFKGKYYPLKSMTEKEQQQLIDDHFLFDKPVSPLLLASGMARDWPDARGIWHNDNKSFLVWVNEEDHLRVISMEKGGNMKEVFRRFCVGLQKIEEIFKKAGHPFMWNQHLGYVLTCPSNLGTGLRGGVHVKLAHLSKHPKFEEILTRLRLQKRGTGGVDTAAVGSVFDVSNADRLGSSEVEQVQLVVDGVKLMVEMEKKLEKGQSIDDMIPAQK
# Hepacivirus hominis [5] = assay: Ratio of Ki to Km for wild type HCV NS5B polymerase
# How it was run: (§2)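 De novo RNA synthesis by NS5B lacking 21 C-terminal residues, in 50 mM HEPES pH 7.5 with 5 mM MgCl2 and 2 mM DTT at 27°C. Template was unprimed minus-IRES RNA, 2.8 μg each of enzyme and template. CTP 10 μM, ATP and GTP 100 μM; 32P-UTP and inhibitor were varied. Aliquots were quenched with EDTA/NaCl/citrate.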
# Hepacivirus hominis [6] = assay: Fold resistance, ratio of Ki/Km for HCV NS5B polymerase S282T mutant to Ki/Km for wild type HCV NS5B polymerase
# How it was run: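 Ki and Km were measured for wild-type and S282T NS5B (C-terminal Δ21) by steady-state de novo RNA synthesis. Conditions were an unprimed minus-IRES template, 27°C, 50 mM HEPES pH 7.5, 5 mM MgCl2, 2 mM DTT, and varied 32P-labelled natural NTP with varied inhibitor. Fold resistance = (Ki/Km mutant)/(Ki/Km wild type).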
# [7] = tested on: RNA-directed RNA polymerase (Hepacivirus hominis), O39930 [S282T]; assay: Ratio of Ki to Km for HCV NS5B polymerase S282T mutant
# How it was run: (§3)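 Recombinant HCV NS5B S282T (21-aa C-terminally truncated, E. coli-expressed, metal-affinity purified) in a de novo steady-state RNA synthesis assay on an unprimed minus-IRES RNA template. Run at 27°C in 50 mM HEPES pH 7.5 with 5 mM MgCl2 and 2 mM DTT. For the CTP analog, UTP/GTP/ATP were fixed at 10/100/100 μM while 32P-CTP and the inhibitor were varied. For the UTP analog, CTP/ATP/GTP were fixed at 10/100/100 μM while 32P-UTP and the inhibitor were varied.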
# Huh-7 [8] = assay: Activity of cloned NDPK in human HuH7 cells assessed as formation of uridine triphosphate by spectrophotometry; format: cell-based; how it was run: as §1
# Huh-7 [9] = assay: Ratio of Kcat to Km for cloned NDPK in human HuH7 cells assessed as formation of uridine triphosphate by spectrophotometry; format: cell-based; how it was run: as §1
# Huh-7 [10] = assay: Ratio of Kcat to Km for cloned NDPK in human HuH7 cells assessed as formation of […] triphosphate by spectrophotometry; format: cell-based
# Hepatitis C virus [11] = assay: Antiviral activity against wild type HCV infected in human HuH7 cells assessed as inhibition of viral RNA replication after 4 days by replicon assay in absence of DCTD inhibitor zedularine; format: functional; settings: Hepacivirus hominis; Huh-7
# How it was run: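 Clone A Huh-7 replicon cells at 1,500 cells/well, without G418. Threefold serial compound dilutions were given with or without 100 μM zebularine, for 4 days at 37°C in 5% CO2. Replicon RNA was quantified by single-step multiplex RT-PCR, and activity was taken as ΔCT relative to the no-drug control.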
# Hepatitis C virus [12] = assay: Antiviral activity against HCV harboring NS5B polymerase S282T mutation infected in human HuH7 cells assessed as inhibition of viral RNA replication after 4 days by replicon assay in absence of DCTD inhibitor zedularine; format: functional; settings: Hepacivirus hominis; Huh-7
# How it was run: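 Huh-7 clone A subgenomic replicon cells carrying NS5B S282T (selected by serial passage with 2′-C-methyladenosine) were seeded at 1,500 cells/well without G418. Threefold compound dilutions were added alone or with 100 μM zebularine, followed by 4 days at 37°C, 5% CO2. Replicon RNA was quantified by single-step multiplex RT-PCR, and activity was taken as ΔCT versus the no-drug control to give EC90.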
# [13] = tested on: C[C@@]1(F)[C@H](O)[C@@H](CO)O[C@H]1n1ccc(N)nc1=O; assay: Ratio of Kcat to Km for cloned 2'-deoxycytidine kinase in human HepG2 cells assessed as formation of formation of […] monophosphate by spectrophotometry; format: cell-based
# Hepacivirus hominis [14] = assay: Activity of wild type HCV NS5B polymerase; how it was run: as §2
# [15] = target: T2, Thymidine kinase 2, mitochondrial (Homo sapiens) (UniProt O00142); assay: Activity of thymidine kinase 2 up to 1 mM
# T2 sequence (whole entry): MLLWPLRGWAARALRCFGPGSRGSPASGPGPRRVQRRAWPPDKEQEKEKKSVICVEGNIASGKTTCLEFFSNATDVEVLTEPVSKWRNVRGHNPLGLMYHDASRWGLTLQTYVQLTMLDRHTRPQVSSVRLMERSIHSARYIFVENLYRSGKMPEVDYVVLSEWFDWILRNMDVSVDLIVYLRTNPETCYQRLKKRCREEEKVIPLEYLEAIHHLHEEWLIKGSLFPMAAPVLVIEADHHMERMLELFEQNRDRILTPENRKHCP
# [16] = target: T3, Thymidine kinase, cytosolic (Homo sapiens) (UniProt P04183); assay: Activity of thymidine kinase 1 up to 1 mM
# T3 sequence (whole entry): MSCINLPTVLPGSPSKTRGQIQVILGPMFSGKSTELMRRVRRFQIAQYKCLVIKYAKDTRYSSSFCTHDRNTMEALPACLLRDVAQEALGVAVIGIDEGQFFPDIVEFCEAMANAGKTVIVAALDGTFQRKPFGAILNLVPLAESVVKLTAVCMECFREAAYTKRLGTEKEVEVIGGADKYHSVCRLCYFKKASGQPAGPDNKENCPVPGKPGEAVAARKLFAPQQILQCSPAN
# [17] = target: T4, Uridine-cytidine kinase 1 (Homo sapiens) (UniProt Q9HA47); assay: Activity of cloned uridine-cytidine kinase 1 in human HuH7 cells up to 1 mM; format: cell-based; settings: Huh-7
# T4 sequence (whole entry): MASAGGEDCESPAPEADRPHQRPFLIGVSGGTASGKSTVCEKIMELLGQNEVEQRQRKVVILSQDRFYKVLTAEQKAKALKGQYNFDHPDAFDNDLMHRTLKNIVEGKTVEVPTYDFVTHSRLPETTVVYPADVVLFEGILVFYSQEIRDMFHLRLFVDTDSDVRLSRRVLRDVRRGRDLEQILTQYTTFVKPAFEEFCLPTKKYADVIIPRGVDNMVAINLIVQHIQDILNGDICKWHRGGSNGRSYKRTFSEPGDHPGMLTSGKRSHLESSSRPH
# [18] = target: Deoxycytidine kinase (Homo sapiens) (UniProt P27707); assay: Activity of cloned deoxycytidine kinase in human HepG2 cells up to 1 mM; format: cell-based
# Sequence of Deoxycytidine kinase (Homo sapiens) (P27707 whole entry, looked up): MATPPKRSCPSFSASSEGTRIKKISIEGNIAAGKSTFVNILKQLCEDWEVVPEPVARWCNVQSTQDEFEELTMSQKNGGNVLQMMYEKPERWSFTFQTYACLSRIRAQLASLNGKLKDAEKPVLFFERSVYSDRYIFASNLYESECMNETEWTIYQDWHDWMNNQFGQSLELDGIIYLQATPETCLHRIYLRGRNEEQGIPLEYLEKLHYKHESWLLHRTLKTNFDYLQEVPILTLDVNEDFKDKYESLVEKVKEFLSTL
# [19] = tested on: C[C@@]1(F)[C@H](O)[C@@H](COP(=O)(O)OP(=O)(O)OP(=O)(O)O)O[C@H]1n1ccc(N)nc1=O; assay: (§4) Activity of HCV NS5B polymerase S282T mutant; settings: Hepacivirus hominis; how it was run: as §3
# [20] = tested on: C[C@@]1(F)[C@H](O)[C@@H](COP(=O)(O)OP(=O)(O)OP(=O)(O)O)O[C@H]1n1ccc(=O)[nH]c1=O; assay: as §4; settings: Hepacivirus hominis; how it was run: as §3
# Sequence of Deoxycytidine kinase (Homo sapiens), P27707 (P27707 whole entry): as the sequence (P27707 whole entry, looked up) above
compound,measurement,setting,value
C[C@@]1(F)[C@H](O)[C@@H](COP(=O)(O)OP(=O)(O)O)O[C@H]1n1ccc(=O)[nH]c1=O,Activity,[1],inactive
same,Activity,Homo sapiens,inactive
same,Activity,[2],inactive
same,kcat/Km,Huh-7 [3],46000 M⁻¹ s⁻¹
same,Activity,[4],inactive
C[C@@]1(F)[C@H](O)[C@@H](COP(=O)(O)OP(=O)(O)OP(=O)(O)O)O[C@H]1n1ccc(=O)[nH]c1=O,Ki/Km,Hepacivirus hominis [5],6.2
same,Ratio,Hepacivirus hominis [6],23.7
same,Ki/Km,[7],147
O=c1ccn([C@@H]2O[C@H](COP(=O)(O)OP(=O)(O)O)[C@@H](O)[C@H]2O)c(=O)[nH]1,Km,Huh-7 [8],156 µM
same,kcat,Huh-7 [8],145 s⁻¹
same,kcat/Km,Huh-7 [9],930000 M⁻¹ s⁻¹
C[C@@]1(F)[C@H](O)[C@@H](COP(=O)(O)OP(=O)(O)O)O[C@H]1n1ccc(N)nc1=O,kcat/Km,Huh-7 [10],15000 M⁻¹ s⁻¹
C[C@@]1(F)[C@H](O)[C@@H](COP(=O)(O)O)O[C@H]1n1ccc(=O)[nH]c1=O,Activity,Hepatitis C virus [11],Active
same,Activity,Hepatitis C virus [12],Active
"Deoxycytidine kinase (Homo sapiens), P27707",kcat/Km,[13],1.9 ×10⁻⁴ /µM/s
C[C@@]1(F)[C@H](O)[C@@H](COP(=O)(O)OP(=O)(O)OP(=O)(O)O)O[C@H]1n1ccc(N)nc1=O,Ki/Km,Hepacivirus hominis [5],0.8
same,Km,Hepacivirus hominis [14],0.074 µM
same,Ratio,Hepacivirus hominis [6],7.5
same,Ki/Km,[7],6
C[C@@]1(F)[C@H](O)[C@@H](CO)O[C@H]1n1ccc(=O)[nH]c1=O,Activity,[15],inactive
same,Activity,[16],inactive
same,Activity,[17],inactive
same,Activity,[18],inactive
"RNA-directed RNA polymerase (Hepacivirus hominis), O39930 S282T",Km,[19],0.052 µM
same,Km,[20],0.15 µM
